# Measured values collected from several papers.
# Compare with care: the assays were run in different laboratories. pIC50, pKd, pKi: −log10 of the molar value.
# ENAH: Protein enabled homolog (ENAH, UniProt Q8N8S7)
# DPP4: Dipeptidyl peptidase 4 (DPP4, Homo sapiens, UniProt P27487)
# SRC: Proto-oncogene tyrosine-protein kinase Src (SRC, Homo sapiens, UniProt P12931)
SMILES,target,assay,setting,quantity,value
CC(=O)P(=O)(O)OCCc1cn([C@H](Cc2ccccc2)C(=O)O)nn1,"1-deoxy-D-xylulose-5-phosphate synthase (dxs, Escherichia coli, UniProt P77488)","enzyme activity, inhibitor",with preincubation,pKi,7.05
CC(=O)N[C@@H](CO)C(=O)N[C@@H](Cc1ccccc1)C(=O)N[C@@H](CCC(=O)O)C(=O)N[C@@H](Cc1ccccc1Cl)C(=O)N1CCC[C@H]1C(=O)N1CCC[C@H]1C(=O)N1CCC[C@H]1C(=O)N1CCC[C@H]1C(=O)N[C@H](C(=O)N[C@@H](CCC(=O)O)C(=O)N[C@@H](CC(=O)O)C(=O)N[C@@H](CCC(=O)O)C(=O)N[C@@H](CC(C)C)C(N)=O)[C@@H](C)O,ENAH,"binding, fluorescence",,pKd,6.10
O=C1C=CC(=O)N1CCCCCCCCCCCCCCCCCCN1CCCCC1,"Acetylcholinesterase (ACHE, Homo sapiens, UniProt P22303)","enzyme activity, inhibitor",,pKi,4.69
c1ccc(Nc2cccc3ccccc23)cc1,"lush (Drosophila melanogaster, UniProt O02372)",binding,,pKd,6.19
CC(=O)N[C@@H](Cc1ccccc1Cl)C(=O)N1CCC[C@H]1C(=O)N1CCC[C@H]1C(=O)N1CCC[C@H]1C(=O)N1CCC[C@H]1C(=O)N[C@H](C(=O)N[C@@H](CCC(=O)O)C(=O)N[C@@H](CC(=O)O)C(=O)N[C@@H](CC(=O)O)C(=O)N[C@@H](CC(C)C)C(N)=O)[C@@H](C)O,ENAH,"binding, fluorescence",,pKd,5.42
CC(C)[C@H](N)C(=O)N1CCC[C@H]1C(=O)N[C@H](C(=O)N1CCC[C@H]1C(=O)N[C@@H](Cc1c[nH]c2ccccc12)C(=O)O)C(C)C,DPP4,"enzyme activity, inhibitor, absorbance",pH 8,pIC50,4.04
NC(=S)c1cn(C2OC(CO)C(O)C2O)c2ncnc(N)c12 (stereo not drawn),"Activin receptor type-1 (ACVR1, Homo sapiens, UniProt Q04771)","thermal stability, DSF",,pKd,> 6.00
CC(C)[C@H](N)C(=O)N1CCC[C@H]1C(=O)N[C@H](C(=O)N1CCC[C@H]1C(=O)N[C@@H](CCC(=O)O)C(=O)O)C(C)C,DPP4,"enzyme activity, inhibitor, absorbance",pH 8,pIC50,4.08
Cn1cc(-c2cccc(N3CCc4c(sc5c4CC(C)(C)C5)C3=O)c2CO)cc(Nc2ccncn2)c1=O,SRC,"enzyme activity, inhibitor, FRET",,pKi,< 5.48
CC[C@H]1NC(=O)[C@@H]2CSC(=N2)[C@H](Cc2ccccc2)N(C)C(=O)[C@@H]2CCCN2C(=O)[C@H](C(C)C)N(C)C(=O)[C@H](Cc2ccccc2)OC(=O)[C@H](C)[C@@H](C)NC(=O)[C@@H]([C@@H](C)O)NC(=O)[C@@H](CC(C)C)N(C)C(=O)[C@@H]2CSC1=N2,DPP4,"enzyme activity, inhibitor",,pIC50,3.61
CC(C)[C@H](N)C(=O)N1CCC[C@H]1C(=O)N[C@H](C(=O)N1CCC[C@H]1C(=O)N[C@@H](CC(N)=O)C(=O)O)C(C)C,DPP4,"enzyme activity, inhibitor, absorbance",pH 8,pIC50,4.05
CC(=O)N[C@@H](Cc1ccccc1Cl)C(=O)N1CCC[C@H]1C(=O)N1CCC[C@H]1C(=O)N1CCC[C@H]1C(=O)N1CCC[C@H]1C(=O)O,ENAH,"binding, fluorescence",,pKd,5.00
Cn1cc(-c2cc(F)cc(N3CCn4c(cc5c4CCCC5)C3=O)c2CO)cc(Nc2ccc(N3CCN(C4COC4)CC3)cn2)c1=O,SRC,"enzyme activity, inhibitor, FRET",,pKi,6.60
CC(C)[C@H](N)C(=O)N1CCC[C@H]1C(=O)N[C@H](C(=O)N1CCC[C@H]1C(=O)N[C@@H](CCCNC(=N)N)C(=O)O)C(C)C,DPP4,"enzyme activity, inhibitor, absorbance",pH 8,pIC50,3.93
CC(=O)N[C@@H](Cc1ccccc1Cl)C(=O)N1CCC[C@H]1C(=O)N1CCC[C@H]1C(=O)N1CCC[C@H]1C(=O)N1CCC[C@H]1C(=O)N[C@H](C(=O)N[C@@H](CCC(=O)O)C(=O)N[C@@H](CC(=O)O)C(=O)N[C@@H](CCC(=O)O)C(=O)N[C@@H](CC(C)C)C(N)=O)[C@@H](C)O,ENAH,"binding, fluorescence",,pKd,5.90
